Holding throughout (assay type): biochemical
For one assay, the target named is α-glucosidase (Saccharomyces cerevisiae, UniProt P53341). The assay can be described thus: inhibitory kinetic assay on α-glucosidase.
Assay [1] deals with T1, aldose reductase (Rattus norvegicus, UniProt P07943). As to the kind of experiment: aldose reductase inhibition assay.
Assay [2] deals with T1, aldose reductase. The assay can be described thus: inhibitory kinetic assay on aldose reductase. Summed up: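 Aldose reductase from rat lens tissue. Reactions held NADPH (0.3 mM), phosphate buffer (100 mM, pH 6.2) and lithium sulfate (0.6 mM), with DL-glyceraldehyde substrate at several concentrations, with or without test compound, at 37 °C for 10 min. NADPH decrease was read at 340 nm. Rates were fitted by nonlinear Michaelis–Menten regression with Lineweaver–Burk, Dixon and slope secondary plots to derive Km, Vmax and Ki.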

As usually defined, the Ki is a dissociation constant, usually derived from enzyme kinetics or from competition with a known ligand. Low values mean a stronger hold on the target, high ones a looser hold on the target. The term IC50 denotes the concentration that inhibits the measured activity by half. Low values mean higher potency, high ones lower potency.

Sequence of α-glucosidase (P53341 whole entry): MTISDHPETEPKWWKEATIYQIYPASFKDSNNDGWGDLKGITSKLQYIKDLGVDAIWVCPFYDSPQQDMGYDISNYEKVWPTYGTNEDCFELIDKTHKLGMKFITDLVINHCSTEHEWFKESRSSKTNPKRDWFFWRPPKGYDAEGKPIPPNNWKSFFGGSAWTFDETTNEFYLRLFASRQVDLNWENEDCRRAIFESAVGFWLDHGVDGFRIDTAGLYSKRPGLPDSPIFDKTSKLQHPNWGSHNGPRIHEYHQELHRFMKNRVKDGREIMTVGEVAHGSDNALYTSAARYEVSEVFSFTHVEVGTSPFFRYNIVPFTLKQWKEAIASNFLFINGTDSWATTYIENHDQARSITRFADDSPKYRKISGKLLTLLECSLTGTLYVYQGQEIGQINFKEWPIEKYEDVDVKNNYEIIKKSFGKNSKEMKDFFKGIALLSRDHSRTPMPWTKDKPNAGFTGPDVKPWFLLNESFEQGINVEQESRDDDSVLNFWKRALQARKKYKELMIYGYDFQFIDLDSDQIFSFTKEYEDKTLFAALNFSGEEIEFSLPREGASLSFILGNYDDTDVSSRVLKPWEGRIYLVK

In the case of `COc1cc(O)cc(/C=C/c2ccc(O)cc2)c1` [pinostilbene, 3-methoxy-4′,5-dihydroxy-trans-stilbene], the Ki worked out at 14.3 ± 1.49 µM on α-glucosidase and 60 ± 4.64 µM on aldose reductase [2]. Moreover, the “inhibition type against α-glucosidase” value at α-glucosidase (Vmax decreased, Km fixed) is reported as “noncompetitive-type inhibition”. Moreover, at aldose reductase [1], half-maximal inhibition (IC50) required 55.4 ± 4.31 µM. Also, the “inhibition type against aldose reductase” value against aldose reductase [2] (Vmax decreased, Km fixed) was “noncompetitive-type inhibition”.
With `COc1cc(/C=C/c2ccc(O)cc2)cc(OC)c1` [pterostilbene], the “effect on aldose reductase inhibition (in words)” value at aldose reductase [1] (0–10 mM tested, data not shown) is given as “weak effect”.

The record behind these values is PMC12272566 (RSC Advances, 2025).
